Only some compounds are listed: those with a hit (about 2.3% of all), similar ones and a draw of the others.
Mcl1 Bid PPI: Mcl-1/Bid interaction inhibition. Q07820. inhibition, % at 21.7 µM. AID 1021. hit rate 0.97% among 220,000. TR-FRET Mcl-1/Bid-Dy647 peptide binding, 1536-well;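 active = compounds that cut the binding signal by more than half at the single screening dose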;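 note: His-tagged Mcl-1 with europium anti-His antibody binding Bid BH3 peptide; 0% = Mcl-1 plus peptide wells and 100% = peptide-only wells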
MCL1 BIM primary: inhibitors of human MCL1 binding to BIM-BH3 peptide | Q07820 | GST-MCL1 / FITC-Bim-BH3 fluorescence polarization | inhibition, % at 10.9 µM | hit rate 0.68% among 320,000 | AID 2057;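 active = inhibition above the mean inhibition of all tested compounds plus 3 SD, set per campaign, cut at about 40% in these data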;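 note: 0% = DMSO wells and 100% = unlabeled Bim-BH3 peptide control; higher means more loss of mP so more displacement of Bim peptide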
Pemphigus Ab inh: human desmoglein-3 autoantibody binding inhibition. DSG3-coupled beads, scFv-anti-DSG3-GFP binding, flow cytometry; active compounds read low. binding (percent of control), % at 10 µM. hit rate 0.48% among 310,000;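 active = binding more than 3 SD below its plate's average and above zero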;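 note: hits lower antibody fragment binding to DSG3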
Target sequence (P32926 whole entry, looked up, the tested form may be a part): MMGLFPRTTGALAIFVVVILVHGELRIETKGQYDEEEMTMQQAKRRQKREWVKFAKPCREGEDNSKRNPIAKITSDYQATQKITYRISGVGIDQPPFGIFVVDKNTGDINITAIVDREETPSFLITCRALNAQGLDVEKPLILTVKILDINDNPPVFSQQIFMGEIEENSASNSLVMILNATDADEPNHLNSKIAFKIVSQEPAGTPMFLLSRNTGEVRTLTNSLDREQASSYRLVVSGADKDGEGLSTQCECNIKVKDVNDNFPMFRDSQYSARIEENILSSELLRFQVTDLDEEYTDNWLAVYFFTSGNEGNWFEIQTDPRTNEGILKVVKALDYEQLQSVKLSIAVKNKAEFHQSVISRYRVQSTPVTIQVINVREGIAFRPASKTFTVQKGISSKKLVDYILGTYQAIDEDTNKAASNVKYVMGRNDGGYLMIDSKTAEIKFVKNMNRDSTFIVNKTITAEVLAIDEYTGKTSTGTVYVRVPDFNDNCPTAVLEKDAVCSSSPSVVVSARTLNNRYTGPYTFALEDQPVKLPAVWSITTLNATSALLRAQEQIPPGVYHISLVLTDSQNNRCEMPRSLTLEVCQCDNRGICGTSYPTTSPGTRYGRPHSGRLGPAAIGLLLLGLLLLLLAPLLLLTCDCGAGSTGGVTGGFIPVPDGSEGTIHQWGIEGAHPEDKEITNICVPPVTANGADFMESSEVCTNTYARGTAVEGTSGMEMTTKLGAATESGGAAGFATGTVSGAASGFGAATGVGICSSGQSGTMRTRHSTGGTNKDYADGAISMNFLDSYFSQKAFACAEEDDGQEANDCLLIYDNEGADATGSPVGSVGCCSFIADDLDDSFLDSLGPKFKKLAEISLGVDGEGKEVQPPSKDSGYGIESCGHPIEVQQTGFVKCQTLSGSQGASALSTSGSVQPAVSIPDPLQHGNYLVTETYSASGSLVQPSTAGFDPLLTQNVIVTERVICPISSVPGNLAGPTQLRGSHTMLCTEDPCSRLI
T cell modulator: T cell immune modulators affecting CD8 T cell-vesicle binding. 2C CD8+ T cell-vesicle binding, flow cytometry; active compounds read low. response (vesicle binding), % at 7 µM. hit rate 0.068% among 330,000;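 active = response, share of CD8 T cells binding vesicles, and their 90th percentile fluorescence all below set limits, cut at about 80% in these data, passing the limit was not always enough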;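 note: values below 100% mean blocked vesicle binding to the CD8+ T cells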
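Material: murine 2C transgenic CD8+ T lymphocytes / Also added: QL9-peptide-loaded Drosophila micro-vesicles bearing Ld, ICAM-1 and B7-1 / Schedule: binding step 1.5 h, 37 °C, antibody labelling 20 min, ice / Signal: flow cytometry, PE anti-B7-1 (FL2) versus Alexa647 anti-CD8 (FL8), PFA-fixed / Evaluation: percent CD8+ FL2 mean versus row control / Benchmarks: naked versus QL9-loaded vesicles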
Mcl1-Noxa inh: Mcl-1/Noxa interaction inhibition; hit rate 1.5% among 220,000; TR-FRET Mcl-1/Noxa peptide binding, 2 h; Q07820; inhibition, % at 21.7 µM;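 active = compounds that cut the protein-peptide binding signal by more than 50% relative to plate controls in a single-dose test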;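 note: His-tagged Mcl-1 with rhodamine Noxa BH3 peptide and terbium anti-His antibody; 0% = Mcl-1 plus Noxa peptide wells and 100% = peptide-only wells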
Mcl-1 Bim block: disrupts Bim peptide binding to human Mcl-1; inhibition, % at 10 µM; Bead-based flow cytometry, Bim peptide-Mcl-1 binding; hit rate 0.1% among 190,000; Q07820; in the data active = inhibition above about 40%;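 note: 0% = no compound tracer wells and 100% = peptide blocker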
Active calls of the source: *; i = inactive; ? = inconclusive; / = no result given; + = active, no number.

SMILES	Mcl1 Bid PPI	MCL1 BIM primary	Pemphigus Ab inh	T cell modulator	Mcl1-Noxa inh	Mcl-1 Bim block
O=C(N/N=C/c1ccc([N+](=O)[O-])o1)c1cc2c(ccc3ccccc32)o1	88*	/	82	/	38	3
COc1cc(/C=N/NC(=O)CN(Cc2ccccc2)S(=O)(=O)c2ccc3c(c2)OCCO3)ccc1O	-20	2	120	434	27	2
Cc1cc2ccccc2n1CCNC(=O)c1ccc(Br)o1	-14	48*	80	974	5	2
COc1cc(/C=C(\C#N)C(=O)NCCc2ccccc2)cc(OC)c1O	5	-43	110	253	18	-6
COc1ccc(N=C2NC(=O)/C(=C\C=C\c3ccco3)S2)cc1	-36	/	86	/	82*	6
O=C(OCC(=O)N1CCCC1=O)C1CCN(S(=O)(=O)c2c(Cl)cccc2Cl)CC1	/	-9	?	680	/	/
COc1cccc(C(Nc2ccccn2)c2oc(CO)cc(=O)c2O)c1 (stereo not given)	27	26	100	279	74*	0
COCCCNC(=O)c1ccc(CS(=O)(=O)Cc2cccc(C)c2)o1	-1	1	114	357	11	0
COc1ccc(NC(=S)NNc2ccc(S(=O)(=O)Nc3ccccc3C(=O)O)cc2[N+](=O)[O-])cc1	73*	38	87	981	88*	/
Oc1ccc(N=Cc2ccc(O)c(O)c2)cc1	-13	28	94	453	67*	9
Cc1cc(NC(=O)c2coc(=O)c(Br)c2)ccc1C(C)C	1	3	93	272	6	/
CCOC(=O)c1cccc(NC(=O)CSc2nncn2-c2ccccn2)c1	/	8	123	395	/	/
CCCONC(=O)Nc1ccccc1[N+](=O)[O-]	66*	0	/	241	-9	-4
CC(=O)C1=C(C)NC(=O)NC1c1ccc(Cl)cc1 (stereo not given)	-32	4	80	i	54*	0
NC(=O)C1CCN(c2nc(-c3cc4ccccc4o3)cs2)CC1	/	/	101	78*	/	/
Cc1ccnc(Nc2nc(-c3ccc(F)cc3)cs2)c1	/	12	112	219	/	/
Cc1cc(C)cc(NC(=O)N2CCN(Cc3ccc4c(c3)OCO4)CC2)c1	-7	3	/	432	5	/
C[C@@H]1CN(S(=O)(=O)C(C)(C)C)[C@H](CCO)/C1=C\c1ccccc1	/	/	102	/	/	/
O=[N+]([O-])c1nn(-c2ccc3c(c2)OCCO3)n(O)c1=NCc1ccc(F)cc1	-14	16	118	205	12	1
COc1cccc(C(=O)Nc2ccc3nc(N4CCN(c5ncccn5)CC4)cc(C)c3c2)c1OC	83*	-15	/	177	74*	6
Cc1nn(CC(=O)Nc2ccc3c(c2)nc2n3CCN(C3CCCCC3)C2)c(=O)c2ccccc12	-7	27	/	516	70*	2
CCCn1nnnc1SCC(=O)N1CCN(C(=O)c2ccco2)CC1	-15	-7	97	776	-1	-2
COc1cc(/C=C(\C#N)C(=O)c2c[nH]c3ccccc23)cc(OC)c1O	46	-51	109	244	70*	3
O=C(Nc1ccc2c(c1)OCO2)C1CCN(c2ccc(S(=O)(=O)N3CCOCC3)cc2)CC1	-29	-4	66*	/	11	-3
Cc1c(NC(=O)CN2CC(C)OC(C)C2)c(=O)n(-c2ccccc2)n1C (stereo not given)	19	-4	96	446	13	-1
SMILES	Mcl1 Bid PPI	MCL1 BIM primary	Pemphigus Ab inh	T cell modulator	Mcl1-Noxa inh	Mcl-1 Bim block
Cc1ccccc1/C=N/Nc1ccnc2cc(Cl)ccc12	52*	1	111	227	98*	4
C/C(=N\Nc1nc2ccccc2nc1C)c1ccccc1O	-22	9	78*	284	5	/
S=c1[nH]nc(-c2ccccn2)n1/N=C/c1ccc(Cl)c(Cl)c1	-66	-13	96	480	0	/
O=C(c1c[nH]c2ccc(S(=O)(=O)N3CCOCC3)cc2c1=O)N1CCCC1	-12	2	70	542	20	-3
C/C(=N\OC(=O)c1cccc(C)c1)c1sc(-c2ccccc2)nc1C	4	7	-28*	392	-2	-7
COc1ccccc1C(=O)N1CCN(c2ccccn2)CC1	-6	2	100	295	3	-2
N#CC(c1ccccn1)c1ncc(C(F)(F)F)cc1Cl (stereo not given)	-21	10	93	174	0	-2
O=c1c(Cl)c(O)ccn1C1OC(CO)C(O)C1O (stereo not given)	/	/	89	/	/	/
O=C(CSCc1ccccc1)NCCCN1CCOCC1	98*	4	92	0	7	0
O=C1/C(=C\c2cccnc2)Sc2ccccc21	-9	37	104	199	19	0
CCOc1ccc2[nH]c3c(NCCc4ccc(OC)c(OC)c4)ncnc3c2c1	-49	4	105	i	57*	/
CCOc1ccc2c(c1)C(C)=CC(C)(C)N2C(=O)Nc1ccccc1F	-70	9	117	394	26	-6
COc1ccc(NS(=O)(=O)c2cc(NC(=O)c3ccccn3)ccc2OC)cc1Br	/	/	114	185	/	/
O=C(CSc1cn(Cc2cccc(F)c2)c2ccccc12)NCc1ccc(F)cc1	62*	-2	81	301	4	-3
CCOC(=O)N1CCN(c2ncnc3c2[nH]c2ccc(OC)cc23)CC1	-36	0	130	214	16	0
Nc1ccccc1-c1ccccc1N	-51	6	100	227	12	1
CC(=O)Nc1ccc2sn(-c3ccccc3)c(=O)c2c1	/	/	49*	/	/	/
O=C(OCCc1cc2ccccc2c(=O)o1)c1ccccc1C(F)(F)F	/	-3	105	252	/	/
O=C(COc1ccc(S(=O)(=O)N2CCOCC2)cc1Cl)N1CCCC1	/	-5	77	322	/	/
O=C(CCCN1C(=O)c2cccc3cccc(c23)C1=O)N1CCN(c2ccccc2O)CC1	-22	0	100	264	55*	-4
CN(CC(=O)Nc1ccc(F)c(F)c1F)C(=O)C1=NN(c2ccccc2)C(=O)CC1	/	-6	96	654	/	/
CCOC(=O)c1c(-c2ccco2)csc1NC(=O)CSc1nnc(N)s1	80*	9	99	134	30	0
CCOc1ccc(-c2nc3scc(-c4cccs4)c3c(=O)[nH]2)cc1	-4	2	71*	53	20	1
O=S(=O)(Nc1cc(Sc2cccc3cccnc23)c(O)c2ccccc12)c1ccc(F)cc1	-28	23	/	274	51*	1
CN(C)c1ccc(Nc2nc(-c3cccnc3)cs2)cc1	-21	4	107	735	60*	0
O=C(NCc1nc2ncc(Br)cc2[nH]1)c1ccccc1	73*	13	/	329	6	-1
Cc1cccc(C(=O)N2CCc3cc(-c4nc(NC(=O)Cn5nnc6ccccc6c5=O)sc4C)ccc32)c1	67*	7	/	151	51*	-4
O=C(Nc1cccc(S(=O)(=O)N2CCCCC2)c1)C1COc2ccccc2O1 (stereo not given)	/	/	95	218	/	/

Compound activity deposited in PubChem by several laboratories.
